# Hits are enriched below; roughly 1.8% of the tested compounds scored in any of these assays.
# Furin inhibitor: blocks human furin protease activity. purified furin, fluorogenic substrate cleavage. inhibition, % at 20 µM or 30 µM. actives 0.061% (n = 220,000). AID 463115; in the data active = inhibition above about 25%
# Target sequence (P09958 108-714 limits assumed): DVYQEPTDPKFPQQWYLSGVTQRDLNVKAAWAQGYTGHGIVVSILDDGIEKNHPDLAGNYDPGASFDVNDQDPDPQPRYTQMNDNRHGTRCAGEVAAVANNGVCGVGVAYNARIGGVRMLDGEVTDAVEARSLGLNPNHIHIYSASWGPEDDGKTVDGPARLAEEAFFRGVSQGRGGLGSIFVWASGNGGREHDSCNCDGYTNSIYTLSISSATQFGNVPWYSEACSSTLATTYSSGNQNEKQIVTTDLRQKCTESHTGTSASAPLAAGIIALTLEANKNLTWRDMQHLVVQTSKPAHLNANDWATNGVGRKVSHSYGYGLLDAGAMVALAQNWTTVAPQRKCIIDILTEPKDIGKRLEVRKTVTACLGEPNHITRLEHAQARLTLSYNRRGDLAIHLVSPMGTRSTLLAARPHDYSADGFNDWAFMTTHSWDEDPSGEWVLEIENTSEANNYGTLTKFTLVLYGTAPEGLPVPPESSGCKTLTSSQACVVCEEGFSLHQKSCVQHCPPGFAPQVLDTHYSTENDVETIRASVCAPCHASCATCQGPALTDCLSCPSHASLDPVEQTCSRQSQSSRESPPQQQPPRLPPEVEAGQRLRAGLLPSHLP
# TNF necrop inh: inhibitors of TNF-alpha induced necroptosis in Jurkat FADD-/- cells. activation (protection from cell death), % at 10 µM. AID 463075. Jurkat FADD-/- TNF necroptosis rescue, ATP luminescence, 24 h; 0 = TNF only, 100 = no-TNF cells. actives 0.068% (n = 220,000);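 active = activation, meaning protection from cell death, of at least 50% relative to plate controls; inactive = activation below 50%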;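 also: necroptosis triggered by 40 ng/mL TNF-alpha added together with compound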
# Dynein cargo inh: blocks dynein driven cargo transport along microtubules; 3617.4 mouse cells, GR-EGFP nuclear translocation imaging; test concentration mostly 20 µM; stimulated with dexamethasone, 1 µM; active compounds read low; z-score, hits read low; actives 0.47% (n = 220,000); AID 1381;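 active = plate z-score of nuclear minus cytoplasmic receptor signal below a set negative limit, without overly bright fluorescence or cell loss, cut at about -3.5 in these data, passing the limit was not always enough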;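 also: z-score of nuclear minus cytoplasmic ring GR-EGFP intensity difference per well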
#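 Buffer or medium: Induction medium lacking tetracycline, stripped serum | Also added: Dexamethasone agonist, 1.0 µM final, for 30 min | Timing: 48 h induction, 1 h compound, 30 min dex at 37 °C | Detection: Formaldehyde fixation, Hoechst nuclear stain, 10x automated fluorescence imaging | Measure: Nuclear versus cytoplasmic GR-EGFP signal, averaged per well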
# HSV augment: HSV replication enhancement. AID 1956. maximum fold increase. actives 0.005% (n = 220,000). HSV replication augmentation in cells, fold increase; in the data active = maximum fold increase above about 1.5; inconclusive = no clear call, values can overlap the other calls; tested in PC3 cells
# zVAD death inh: L929 zVAD cell death inhibition | actives 0.38% (n = 220,000) | L929 zVAD necroptosis rescue, ATP luminescence, 24 h; with zVAD 60 µM | viability rescue, % at 10 µM;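 active = activation, scaled between plate controls, above about 75%, limit read from the data; inactive = activation under that limit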;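 also: 0% = zVAD with DMSO and 100% = DMSO alone without zVAD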
# Autophagy HCS: autophagy modulation, high-content screen; actives 0.98% (n = 190,000); calls only at 10 µM (by protocol); MEF GFP-LC3 puncta imaging; test concentration mostly 10 µM;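 active = percentage of spot-positive cells more than 3 SD above its plate mean, without a fluorescence outlier flag or 80% toxicity; inconclusive = no clear call, values can overlap the other calls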;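 also: spot-positive cell cutoff set from DMSO-treated cells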
# zVAD death conf: confirmed blocker of zVAD induced death in L929 cells. shares compounds with zVAD death inh. L929 zVAD-induced necroptosis rescue, ATP luminescence, 24 h. activation (protection from necroptosis), % at 10 µM. actives 16% (n = 760). AID 463117;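 active = mean protection from necroptosis of at least 50% over duplicate tests; inactive = mean protection below 50%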;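 also: 0% = cells with zVAD alone and 100% = vehicle cells without zVAD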
# An asterisk follows results filed as active; i = inactive; ? = inconclusive; . = no result shown; + = active, no number.
SMILES,Furin inhibitor,TNF necrop inh,Dynein cargo inh,HSV augment,zVAD death inh,Autophagy HCS,zVAD death conf
c1ccc(CN2CCC(N3CCN(Cc4ccc5c(c4)OCO5)CC3)CC2)cc1,-16,-2,0.24,i,-1,.,.
O=C(Cc1cccs1)N1CCN=C1SCc1ccccc1F,-21,5,-0.41,i,3,+,.
O=Nc1c2ccc[nH]c-2c2ccc([N+](=O)[O-])cc12,-18,1,1,i,75*,i,0
CC(C)Nc1nnc(SCC(=O)Nc2ccc3c(c2)C(=O)c2ccccc2C3=O)s1,-19,2,0.21,i,81*,i,45
O=C(Nc1ccc(OC(F)(F)C(F)F)c(NC(=O)c2cccc(F)c2)c1)c1cccc(F)c1,-3,2,-0.24,i,0,i,.
COc1ccc(C2C(Oc3ccccc3)C(=O)N2c2cc(C)ccc2C)cc1OC (stereo not given),-1,0,-1.1,.,0,i,.
Cc1ccc(N=Cc2c(O)[nH]c3ccccc23)c([N+](=O)[O-])c1,-15,-1,-1.1,i,1,i,.
N#Cc1cccc(NC(=O)COC(=O)CCc2nc3ccccc3c(=O)[nH]2)c1,-13,-1,-0.7,i,0,i,.
CN1CCN(CCNC(=O)c2cc3c(=O)n(C)c4ccccc4c3n2C)CC1,-14,4,-1,i,78*,i,28
O=C(COc1ccccc1)Nc1ccc2[nH]c(=O)[nH]c2c1,-37,-2,0.4,i,76*,i,2
Cc1cc(NC(=O)c2ccc([N+](=O)[O-])cc2)n(C)n1,-17,1,-0.18,i,1,.,.
N#CC(C#N)=C1C(=O)N(CCN2CCOCC2)c2ccccc21,-21,-8,-1.9,i,86*,.,1
CC(=O)c1ccc2noc(-c3ccccc3)c2c1,-4,1,-0.66,i,76*,i,2
Cc1ccc(-n2nc3ccc(NC(=O)/C=C/c4ccco4)cc3n2)cc1,-2,-2,-0.63,i,2,i,.
COc1cc(OC)nc(NC(=S)NC(=O)c2ccccc2)n1,-17,-1,1,i,.,i,.
COc1cc(/C=N\Nc2nc3ccccc3[nH]2)cc(OC)c1OC,-8,15,-0.075,i,81*,i,48
N#CCN1C(=O)C2CCCN2c2ccc(S(=O)(=O)N3CCOCC3)cc21 (stereo not given),-22,0,-0.26,i,4,i,.
CSc1nc2ccc(Nc3nc(N4CCOCC4)nc(N4CCOCC4)n3)cc2s1,-23,1,-0.57,i,84*,i,2
CCOC(=O)/C(C#N)=C/c1c[nH]c2ccccc12,-6,1,-0.13,i,1,i,.
Cc1ccc(C)c2c1[nH]c1ccc([N+](=O)[O-])cc12,0,-3,1.8,i,0,i,.
CCN(CC)CCCNC(=O)c1cc2c(=O)n(C)c3ccccc3c2n1C,-23,4,-0.17,i,77*,i,33
CC1=CC=CN2C1=NC(=O)CC2(C)C(=O)N(CC(=O)NC1CCCC1)c1cc(C)cc(C)c1 (stereo not given),-23,0,-0.6,i,0,i,.
COc1ccc(/C=C/C(=O)c2ccc(Cl)s2)cc1O,-13,-2,-3.8*,i,-1,i,.
Cc1ccc(S(=O)(=O)CC(CN2CCCCC2)N2CCCCC2)cc1 (stereo not given),-13,10,-0.65,i,81*,i,22
CCN(CC)CCn1c2ccccc2c2cnc(N)c(C#N)c21,-21,-10,-0.17,i,75*,+,70*
SMILES,Furin inhibitor,TNF necrop inh,Dynein cargo inh,HSV augment,zVAD death inh,Autophagy HCS,zVAD death conf
Cc1cc(C(=O)N/N=C/c2cccnc2)n[nH]1,-11,39,0.072,i,84*,.,6
CCOC(=O)C(=Cc1ccc(Br)cc1)C(=O)OCC,1,-22,-2.4,i,9,.,.
O=C(C[n+]1cnn(CC(=O)c2ccc(Cl)cc2Cl)c1)c1ccc([N+](=O)[O-])cc1,-17,-1,-0.55,i,1,i,.
COc1cc(/C=C/C(=O)c2ccc(Cl)s2)cc(OC)c1O,-11,-10,-4*,i,22,i,.
CN(C)C=Nc1ncc2c3ccccc3n(CCN(C)C)c2c1C#N,-6,1,1.6,i,91*,i,39
O=S(=O)(CC(CN1CCCCC1)N1CCCCC1)c1ccc2ccccc2c1 (stereo not given),-24,-5,-2.1,i,76*,i,2
COc1cc(-c2cc(=O)c3c(O)c(OC)c(OC)cc3o2)cc(OC)c1O,-24,-16,-0.31,i,77*,.,10
CN(C)Cc1nc2ccccc2c(=O)n1Cc1nc(-c2cccc([N+](=O)[O-])c2)cs1,-9,1,-0.56,i,1,i,.
Cn1nc(N)c2c(-c3ccc(Cl)cc3)c(C#N)c(N)nc21,6,2,-0.021,i,81*,i,37
O=C(CCCc1nc2ccccc2s1)NCc1cccnc1,-16,1,3,i,1,i,.
CCOP(=O)(OCC)C(NC(=O)Nc1ccc(C)cc1)C(N)=O (stereo not given),-18,2,-0.086,i,0,.,.
CCN1CCN(C(c2cc3cccc(C)c3[nH]c2=O)c2nnnn2Cc2ccccc2)CC1 (stereo not given),-18,2,-0.26,i,2,i,.
COc1ccc2c(C)nc(Nc3nc(C)c(C)c(=O)[nH]3)nc2c1,-22,-19,0.86,i,113*,i,1
Cc1nc(NCCCn2ccnc2)c2oc3ccccc3c2n1,-20,-1,-0.15,i,1,i,.
O=C(Cc1ccccc1)Nc1ccc(SC(F)F)cc1,-9,35,-0.13,i,19,i,.
O=C1NC(CCc2ccccc2)C(=O)N1CCOc1ccccc1 (stereo not given),-19,-2,0.67,i,1,i,.
CN(CCCC[C@H](CNCc1ccc(-c2ccccc2)cc1)N1C[C@H](c2ccccc2)N(CCc2ccc(Cl)c(Cl)c2)C(=O)C1=O)Cc1ccc(-c2ccccc2)cc1,5,-27,1.4,i,-4,.,.
O=c1[nH]c2ccccc2nc1/C=C/c1ccc(O)cc1,-3,-6,-0.23,.,81*,i,82*
O=C(Oc1c(-c2ccccc2)oc2ccccc2c1=O)c1ccccc1,-20,-8,0.41,.,79*,i,2
Cc1ccc(NC(=O)CN(C)C(=O)c2ccc(S(=O)(=O)N(C)c3ccccc3)cc2)cc1,-28,0,-0.27,i,2,i,.
Cc1ccc(NC(=O)C(OC(=O)c2ccc(C=O)cc2)c2ccccc2)cc1Cl (stereo not given),-14,3,0.48,i,83*,i,19
C(=N\Nc1nc2ccccc2s1)/c1cccs1,4,10,0.76,i,82*,i,10

# Compound activity (PubChem)
